# Compound activity: PubChem, several laboratories
# This is a sample that favours compounds with a hit; in the whole collection about 4% have one here.
# NTR1 ag: activates human neurotensin receptor 1. activation, % at 20 µM. P30989. 330,000 compounds, 0.17% hits. NTR1-U2OS beta-arrestin-GFP spot imaging, agonist mode;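 active means activation at or above 40% of the spot to cytoplasm intensity ratio, with at least 20 cells analyzed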;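 further: 0% = DMSO without peptide and 100% = 100 nM NTR1 peptide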
# TAAR1 agonist: human TAAR1 agonism; Q96RJ0; CHO RD-HGA16 TAAR1, Fluo-8 calcium fluorescence; vehicle wells 0%, saturating PEA agonist 100%; activation, % at 3 µM; 360,000 compounds, 0.99% hits; AID 624467;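 active means activation above the mean activation of all test compounds in the run plus 3 SD, cut at about 38% in these data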
#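 Repeats: no replicates (n 1) | Material: CHO-derived RD-HGA16 cells with stable Gα16 and human TAAR1 | Technique: Kinetic Fluo-8 calcium fluorescence | Schedule: 17-24 h seeding, 75 min 37 °C dye, 30 min RT | Evaluation: % activation from peak over basal fluorescence ratio, DMSO-to-PEA scaled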
# TAAR1 antag: human TAAR1 antagonism | inhibition, % at 3 µM | Q96RJ0 | CHO RD-HGA16 TAAR1, Fluo-8 calcium fluorescence, antagonist | 360,000 compounds, 1.5% hits;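 active means inhibition above a per-plate cutoff, the mean inhibition of test compounds on that plate plus 3 SD, cut at about 49% in these data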;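 further: 0% = DMSO plus EC80 beta-PEA response and 100% = DMSO alone without agonist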
#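 Test system: CHO RD-HGA16 cells bearing hTAAR1 | Reagent: β-PEA, EC80 | Compound dosing: 3 µM, single point | Schedule: Dye loading 75 min at 37 °C, then 30 min room temperature | Signal: Calcium fluorescence with Fluo-8 | Evaluation: Percent inhibition of PEA-evoked calcium signal, max/basal emission ratio | Control set: DMSO-only wells and EC80 β-PEA-stimulated wells | Repeats: Singlicate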
# OX1R antag-1: antagonists of human orexin 1 receptor | CHO/OX1R cells, Fluo-8 calcium fluorescence, orexin A | AID 434989 | O43613 | inhibition, % at 5 µM | 330,000 compounds, 0.43% hits;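 active means inhibition above its plate's threshold, mean inhibition of all tested compounds on the plate plus 3 SD, cut at about 37% in these data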;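 further: 0% = orexin A challenge wells and 100% = SB-334867-A antagonist wells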
# Target sequence (O43613 whole entry, looked up): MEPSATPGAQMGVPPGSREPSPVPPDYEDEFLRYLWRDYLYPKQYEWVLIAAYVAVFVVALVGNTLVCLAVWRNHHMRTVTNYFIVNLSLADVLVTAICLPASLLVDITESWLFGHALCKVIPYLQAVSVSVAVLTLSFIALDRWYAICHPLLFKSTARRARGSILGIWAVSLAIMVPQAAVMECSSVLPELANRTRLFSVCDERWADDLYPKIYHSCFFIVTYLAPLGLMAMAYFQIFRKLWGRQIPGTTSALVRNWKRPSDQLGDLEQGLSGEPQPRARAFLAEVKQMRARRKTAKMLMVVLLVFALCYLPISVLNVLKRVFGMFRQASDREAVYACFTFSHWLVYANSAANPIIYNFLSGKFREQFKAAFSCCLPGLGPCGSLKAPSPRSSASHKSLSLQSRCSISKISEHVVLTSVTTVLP
# CHO parental Ca: counter-screen: ATP calcium response change in parental CHO cells; parental CHO-K1, ATP-induced calcium, Fluo-8 fluorescence; inhibition, % at 5.6 µM; 330,000 compounds, 0.63% hits;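 active means inhibition above that plate's mean sample inhibition plus 3 SD, cut at about 26% in these data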;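 further: 0% = ATP-challenged DMSO wells and 100% = DMSO wells without ATP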
#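 Assay system – parental CHO cells · Reagent – ATP stimulus · Detection – intracellular calcium via Fluo-8 no-wash fluorescent dye · Evaluation – percent inhibition of ATP-evoked calcium rise, normalized to controls · Controls – ATP wells versus no-ATP DMSO wells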
# OX1R antag-2: blocks the human orexin 1 receptor; O43613; OX1R-expressing cells, FRET antagonist read-out; inhibition, % at 6.6 µM; 330,000 compounds, 1.8% hits; AID 485270; in the data active means inhibition mostly above about 38%, no sharp cut-off; inactive means mostly below about 40%;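 further: 0% = agonist challenge alone and 100% = reference antagonist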
# Starred values were filed as active, the others as inactive; . = no result given.
SMILES,NTR1 ag,TAAR1 agonist,TAAR1 antag,OX1R antag-1,CHO parental Ca,OX1R antag-2
Cc1ccc(NC(=O)CC(C)c2ccccc2)cc1S(=O)(=O)N1CCOCC1 (stereo not given),1,6,-3,4,-12,37*
NS(=O)(=O)c1ccc(CNC(=O)c2ccncc2)cc1,0,2,3,4,-3,3
O=C(Nc1ccccc1N1CCOCC1)c1ccccc1[N+](=O)[O-],0,6,9,-20,-13,13
O=C(CCSc1nc2ccccc2s1)N/N=C/c1c(O)ccc2ccccc12,2,3,28,9,6,61*
COc1ccc(OC)c(CN(CC(C)C)S(=O)(=O)c2ccccc2Br)c1,.,2,31,.,.,.
